Experimental data as given in ChEMBL document CHEMBL1158358, “Synthesis, antimicrobial and cytotoxic activities of some 5-arylidene-4-thioxo-thiazolidine-2-ones” (Eur J Med Chem, 2009).
Converted amounts (≈) assume the structure as drawn.

Legend:
Format in all cases: functional
Enterococcus faecalis [1] = assay: Antimicrobial activity against multidrug-resistant Enterococcus faecalis H.C. 24962 isolate after 20 hrs by twofold serial dilution technique; settings: H.C. 24962, 20 h
Procedure, shortened: (§1)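 Twofold serial dilution MIC in agar plates against Gram-positive strains and multidrug-resistant clinical isolates. Inoculum applied was 10⁵ CFU/plate. Plates with culture medium plus DMSO served as negative control. MIC was read after incubation at 35 °C for 20 h.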

Enterococcus faecalis [2] = assay: Antimicrobial activity against Enterococcus faecalis UFPEDA 138 after 20 hrs by twofold serial dilution technique; settings: UFPEDA 138, 20 h
Procedure, shortened: (§2)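 MIC was determined by twofold serial dilution. Bacteria were tested in plates at 10⁵ CFU/plate and read after 20 h. C. albicans was tested in tubes at 10³ CFU/tube and read after 48 h. All incubations were at 35 °C. Medium plus DMSO served as the negative control.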

Staphylococcus aureus [3] = assay: Antimicrobial activity against multidrug-resistant Staphylococcus aureus H.C. 20489 isolate after 20 hrs by twofold serial dilution technique; settings: H.C. 20489, 20 h; procedure, shortened: as §1
Candida albicans [4] = assay: Antimicrobial activity against Candida albicans UFPEDA 1007 after 48 hrs by twofold serial dilution technique; settings: UFPEDA 1007, 48 h; procedure, shortened: as §2
Staphylococcus aureus [5] = assay: Antimicrobial activity against multidrug-resistant Staphylococcus aureus H.C. 20981 isolate after 20 hrs by twofold serial dilution technique; settings: H.C. 20981, 20 h; procedure, shortened: as §1
Staphylococcus [6] = assay: Antimicrobial activity against coagulase-negative Staphylococcus H.A.M. 338 isolate after 20 hrs by twofold serial dilution technique; settings: H.A.M. 338, 20 h; procedure, shortened: as §2
Enterococcus faecalis [7] = assay: Antimicrobial activity against multidrug-resistant Enterococcus faecalis H.C. 21944 isolate after 20 hrs by twofold serial dilution technique; settings: H.C. 21944, 20 h; procedure, shortened: as §1
[8] = tested on: Mycolicibacterium smegmatis; assay: Antimicrobial activity against Mycobacterium smegmatis UFPEDA 71 at 300 ug/disk after 24 hrs by disk diffusion method; settings: UFPEDA 71, 24 h, read-out: IZ
Procedure, shortened: (§3)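 Preliminary screen by disk diffusion. Paper disks (6 mm) holding 300 µg of compound were placed on agar plates inoculated with a standardized microbial suspension. DMSO-only disks served as negative controls. A mean inhibition zone below 7 mm was scored as no sensitivity. Values are means, n = 3.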

Staphylococcus aureus [9] = assay: Antimicrobial activity against multidrug-resistant Staphylococcus aureus H.C. 20905 isolate after 20 hrs by twofold serial dilution technique; settings: H.C. 20905, 20 h; procedure, shortened: as §1
Bacillus subtilis [10] = assay: Antimicrobial activity against Bacillus subtilis UFPEDA 16 at 300 ug/disk after 24 hrs by disk diffusion method; settings: UFPEDA 16, 24 h, read-out: IZ; procedure, shortened: as §3
Staphylococcus aureus [11] = assay: Antimicrobial activity against Staphylococcus aureus UFPEDA 01 after 20 hrs by twofold serial dilution technique; settings: UFPEDA 01, 20 h; procedure, shortened: as §1
Staphylococcus aureus [12] = assay: Antimicrobial activity against multidrug-resistant Staphylococcus aureus H.C. 21036 isolate after 20 hrs by twofold serial dilution technique; settings: H.C. 21036, 20 h; procedure, shortened: as §1
HEp-2 [13] = assay: Cytotoxicity against human Hep2 cells at 1.25 ug/mL after 72 hrs by MTT assay; settings: HEp-2, 72 h, read-out: GI
Procedure, shortened: (§4)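 MTT antiproliferative assay. Cells were diluted to 10⁵ cells/mL in 96-well plates and preincubated for 24 h at 37 °C in humid 5% CO₂. Compounds or vincristine (reference) were then added. Formazan was dissolved and OD read at 540 nm, compared with medium-only control cells. Run in triplicate.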

NCI-H292 [14] = assay: Cytotoxicity against human NCI-H292 cells at 5 ug/mL after 72 hrs by MTT assay; settings: NCI-H292, 72 h, read-out: GI; procedure, shortened: as §4
[15] = tested on: Mycolicibacterium smegmatis; assay: Antimicrobial activity against Mycobacterium smegmatis UFPEDA 71 after 20 hrs by twofold serial dilution technique; settings: UFPEDA 71, 20 h; procedure, shortened: as §2
Pseudomonas aeruginosa = assay: Antimicrobial activity against Pseudomonas aeruginosa UFPEDA 39 at 300 ug/disk after 24 hrs by disk diffusion method; settings: UFPEDA 39, 24 h, read-out: IZ; procedure, shortened: as §3
NCI-H292 [16] = assay: Cytotoxicity against human NCI-H292 cells at 10 ug/mL after 72 hrs by MTT assay; settings: NCI-H292, 72 h, read-out: GI; procedure, shortened: as §4
Serratia marcescens = assay: Antimicrobial activity against Serratia marcescens UFPEDA 398 at 300 ug/disk after 24 hrs by disk diffusion method; settings: UFPEDA 398, 24 h, read-out: IZ; procedure, shortened: as §3
Micrococcus luteus [17] = assay: Antimicrobial activity against Micrococcus luteus UFPEDA 06 at 300 ug/disk after 24 hrs by disk diffusion method; settings: UFPEDA 06, 24 h, read-out: IZ; procedure, shortened: as §3
Micrococcus luteus [18] = assay: Antimicrobial activity against Micrococcus luteus UFPEDA 06 after 20 hrs by twofold serial dilution technique; settings: UFPEDA 06, 20 h; procedure, shortened: as §2
Staphylococcus [19] = assay: Antimicrobial activity against coagulase-negative Staphylococcus H.A.M. 278 isolate after 20 hrs by twofold serial dilution technique; settings: H.A.M. 278, 20 h; procedure, shortened: as §2
Bacillus subtilis [20] = assay: Antimicrobial activity against Bacillus subtilis UFPEDA 16 after 20 hrs by twofold serial dilution technique; settings: UFPEDA 16, 20 h; procedure, shortened: as §2
Staphylococcus aureus [21] = assay: Antimicrobial activity against multidrug-resistant Staphylococcus aureus H.C. 20794 isolate after 20 hrs by twofold serial dilution technique; settings: H.C. 20794, 20 h; procedure, shortened: as §1
Enterococcus faecalis [22] = assay: Antimicrobial activity against multidrug-resistant Enterococcus faecalis H.C. 21752 isolate after 20 hrs by twofold serial dilution technique; settings: H.C. 21752, 20 h; procedure, shortened: as §1
NCI-H292 [23] = assay: Cytotoxicity against human NCI-H292 cells at 1.25 ug/mL after 72 hrs by MTT assay; settings: NCI-H292, 72 h, read-out: GI; procedure, shortened: as §4
Staphylococcus aureus [24] = assay: Antimicrobial activity against Staphylococcus aureus UFPEDA 01 at 300 ug/disk after 24 hrs by disk diffusion method; settings: UFPEDA 01, 24 h, read-out: IZ; procedure, shortened: as §3
Enterococcus faecalis [25] = assay: Antimicrobial activity against multidrug-resistant Enterococcus faecalis H.C. 24708 isolate after 20 hrs by twofold serial dilution technique; settings: H.C. 24708, 20 h; procedure, shortened: as §1
HEp-2 [26] = assay: Cytotoxicity against human Hep2 cells at 10 ug/mL after 72 hrs by MTT assay; settings: HEp-2, 72 h, read-out: GI; procedure, shortened: as §4
Candida albicans [27] = assay: Antimicrobial activity against Candida albicans UFPEDA 1007 at 300 ug/disk after 48 hrs by disk diffusion method; settings: UFPEDA 1007, 48 h, read-out: IZ; procedure, shortened: as §3
Escherichia coli = assay: Antimicrobial activity against Escherichia coli UFPEDA 224 at 300 ug/disk after 24 hrs by disk diffusion method; settings: UFPEDA 224, 24 h, read-out: IZ; procedure, shortened: as §3
NCI-H292 [28] = assay: Cytotoxicity against human NCI-H292 cells at 2.5 ug/mL after 72 hrs by MTT assay; settings: NCI-H292, 72 h, read-out: GI; procedure, shortened: as §4
Staphylococcus aureus [29] = assay: Antimicrobial activity against multidrug-resistant Staphylococcus aureus H.C. 21141 isolate after 20 hrs by twofold serial dilution technique; settings: H.C. 21141, 20 h; procedure, shortened: as §1
HEp-2 [30] = assay: Cytotoxicity against human Hep2 cells at 5 ug/mL after 72 hrs by MTT assay; settings: HEp-2, 72 h, read-out: GI; procedure, shortened: as §4
Enterococcus faecalis [31] = assay: Antimicrobial activity against Enterococcus faecalis UFPEDA 138 at 300 ug/disk after 24 hrs by disk diffusion method; settings: UFPEDA 138, 24 h, read-out: IZ; procedure, shortened: as §3
HEp-2 [32] = assay: Cytotoxicity against human Hep2 cells at 2.5 ug/mL after 72 hrs by MTT assay; settings: HEp-2, 72 h, read-out: GI; procedure, shortened: as §4

With `O=C1NC(=S)/C(=C/c2c(Cl)cccc2Cl)S1` the MIC (Enterococcus faecalis [1]) was 16 µg/mL (≈ 55.1 µM), the MIC (Enterococcus faecalis [2]) was 16 µg/mL (≈ 55.1 µM) and the MIC (Staphylococcus aureus [3]) was 4 µg/mL (≈ 13.8 µM). The MIC (Candida albicans [4]) was 32 µg/mL (≈ 110 µM), the MIC (Staphylococcus aureus [5]) was 8 µg/mL (≈ 27.6 µM) and the MIC (Staphylococcus [6]) was 4 µg/mL (≈ 13.8 µM). It also gave an MIC (Enterococcus faecalis [7]) of 8 µg/mL (≈ 27.6 µM), a zone of inhibition at 300 µg/disc [8] of 17 mm and an MIC (Staphylococcus aureus [9]) of 4 µg/mL (≈ 13.8 µM). It also gave a zone of inhibition at 300 µg/disc (Bacillus subtilis [10]) of 20 mm, an MIC (Staphylococcus aureus [11]) of 4 µg/mL (≈ 13.8 µM) and an MIC (Staphylococcus aureus [12]) of 8 µg/mL (≈ 27.6 µM). The inhibition of growth at 1.25 µg/mL (HEp-2 [13]) was -9.16%, the inhibition of growth at 5 µg/mL (NCI-H292 [14]) was 10.3% and the MIC [15] was 4 µg/mL (≈ 13.8 µM). The zone of inhibition at 300 µg/disc (Pseudomonas aeruginosa) was less than 7 mm, the inhibition of growth at 10 µg/mL (NCI-H292 [16]) was 32.8% and the zone of inhibition at 300 µg/disc (Serratia marcescens) was less than 7 mm. The zone of inhibition at 300 µg/disc (Micrococcus luteus [17]) was 18 mm, the MIC (Micrococcus luteus [18]) was 16 µg/mL (≈ 55.1 µM) and the MIC (Staphylococcus [19]) was 4 µg/mL (≈ 13.8 µM). It also gave an MIC (Bacillus subtilis [20]) of 8 µg/mL (≈ 27.6 µM), an MIC (Staphylococcus aureus [21]) of 4 µg/mL (≈ 13.8 µM) and an MIC (Enterococcus faecalis [22]) of 8 µg/mL (≈ 27.6 µM). It also gave an inhibition of growth at 1.25 µg/mL (NCI-H292 [23]) of 4.36%, a zone of inhibition at 300 µg/disc (Staphylococcus aureus [24]) of 20 mm and an MIC (Enterococcus faecalis [25]) of 16 µg/mL (≈ 55.1 µM). The inhibition of growth at 10 µg/mL (HEp-2 [26]) was 8.73%, the zone of inhibition at 300 µg/disc (Candida albicans [27]) was 15 mm and the zone of inhibition at 300 µg/disc (Escherichia coli) was less than 7 mm. The inhibition of growth at 2.5 µg/mL (NCI-H292 [28]) was 7.7%, the MIC (Staphylococcus aureus [29]) was 8 µg/mL (≈ 27.6 µM) and the inhibition of growth at 5 µg/mL (HEp-2 [30]) was -2.39%. For the same compound, the zone of inhibition at 300 µg/disc (Enterococcus faecalis [31]) was less than 7 mm and the inhibition of growth at 2.5 µg/mL (HEp-2 [32]) was -4.24%.
